Results published in ChEMBL document CHEMBL1134439, “Radioiodinated styrylbenzenes and thioflavins as probes for amyloid aggregates” (J Med Chem, 2001).

Key:
Mus musculus [1] = assay: Biodistribution was measured in mice heart 6 hours after intravenous injection of [125I]-labeled styrylbenzene.; type: ADME, organism-based; conditions: in vivo
Procedure, shortened: (§1)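 ICR mice (2-3 months old, 20-30 g) under ether anesthesia received 5-10 µCi ¹²⁵I tracer in 0.15 mL saline by tail-vein injection. Animals were killed by cardiac excision at set times post-injection. Organs were removed, weighed and γ-counted. Values are % dose per organ against diluted injectate aliquots, taking blood and muscle as 7% and 40% of body weight. Mean of 3-4 mice ± SD.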

Mus musculus [2] = assay: Biodistribution was measured in mice heart 60 minutes after intravenous injection of [125I]-labeled styrylbenzene.; type: ADME, organism-based; conditions: in vivo, 1 h; procedure, shortened: as §1
Mus musculus [3] = assay: Biodistribution was measured in mice kidney 2 minutes after intravenous injection of [125I]-labeled styrylbenzene.; type: ADME, organism-based; conditions: in vivo; procedure, shortened: as §1
Mus musculus [4] = assay: Biodistribution was measured in mice kidney 24 hours after intravenous injection of [125I]-labeled styrylbenzene.; type: ADME, organism-based; conditions: in vivo; procedure, shortened: as §1
Mus musculus [5] = assay: Biodistribution was measured in mice kidney 30 minutes after intravenous injection of [125I]-labeled styrylbenzene.; type: ADME, organism-based; conditions: in vivo, 0.5 h; procedure, shortened: as §1
Mus musculus [6] = assay: Biodistribution was measured in mice kidney 6 hours after intravenous injection of [125I]-labeled styrylbenzene.; type: ADME, organism-based; conditions: in vivo; procedure, shortened: as §1
Mus musculus [7] = assay: Biodistribution was measured in mice kidney 60 minutes after intravenous injection of [125I]-labeled styrylbenzene.; type: ADME, organism-based; conditions: in vivo, 1 h; procedure, shortened: as §1
Mus musculus [8] = assay: Biodistribution was measured in mice liver 2 minutes after intravenous injection of [125I]-labeled styrylbenzene.; type: ADME, organism-based; conditions: in vivo; procedure, shortened: as §1
Mus musculus [9] = assay: Biodistribution was measured in mice liver 24 hours after intravenous injection of [125I]-labeled styrylbenzene.; type: ADME, organism-based; conditions: in vivo; procedure, shortened: as §1
Mus musculus [10] = assay: Biodistribution was measured in mice liver 30 minutes after intravenous injection of [125I]-labeled styrylbenzene.; type: ADME, organism-based; conditions: in vivo, 0.5 h; procedure, shortened: as §1
Mus musculus [11] = assay: Biodistribution was measured in mice liver 60 minutes after intravenous injection of [125I]-labeled styrylbenzene.; type: ADME, organism-based; conditions: in vivo, 1 h; procedure, shortened: as §1
Mus musculus [12] = assay: Biodistribution was measured in mice muscle 24 hourss after intravenous injection of [125I]-labeled styrylbenzene.; type: ADME, organism-based, Muscle tissue; conditions: in vivo; procedure, shortened: as §1
Mus musculus [13] = assay: Biodistribution was measured in mice muscle 30 minutes after intravenous injection of [125I]-labeled styrylbenzene.; type: ADME, organism-based, Muscle tissue; conditions: in vivo, 0.5 h; procedure, shortened: as §1
Mus musculus [14] = assay: Biodistribution was measured in mice muscle 6 hours after intravenous injection of [125I]-labeled styrylbenzene.; type: ADME, organism-based, Muscle tissue; conditions: in vivo; procedure, shortened: as §1
Mus musculus [15] = assay: Biodistribution was measured in mice muscle 60 minutes after intravenous injection of [125I]-labeled styrylbenzene.; type: ADME, organism-based, Muscle tissue; conditions: in vivo, 1 h; procedure, shortened: as §1
Mus musculus [16] = assay: Biodistribution was measured in mice skin 2 minutes after intravenous injection of [125I]-labeled styrylbenzene.; type: ADME, organism-based, Zone of skin; conditions: in vivo; procedure, shortened: as §1
Mus musculus [17] = assay: Biodistribution was measured in mice skin 24 hours after intravenous injection of [125I]-labeled styrylbenzene.; type: ADME, organism-based, Zone of skin; conditions: in vivo; procedure, shortened: as §1
Mus musculus [18] = assay: Biodistribution was measured in mice skin 30 minutes after intravenous injection of [125I]-labeled styrylbenzene.; type: ADME, organism-based, Zone of skin; conditions: in vivo, 0.5 h; procedure, shortened: as §1
Mus musculus [19] = assay: Biodistribution was measured in mice skin 6 hours after intravenous injection of [125I]-labeled styrylbenzene.; type: ADME, organism-based, Zone of skin; conditions: in vivo; procedure, shortened: as §1
Mus musculus [20] = assay: Biodistribution was measured in mice skin 60 minutes after intravenous injection of [125I]-labeled styrylbenzene.; type: ADME, organism-based, Zone of skin; conditions: in vivo, 1 h; procedure, shortened: as §1
Mus musculus [21] = assay: Biodistribution was measured in mice spleen 2 minutes after intravenous injection of [125I]-labeled styrylbenzene.; type: ADME, organism-based; conditions: in vivo; procedure, shortened: as §1
Mus musculus [22] = assay: Biodistribution was measured in mice spleen 24 hours after intravenous injection of [125I]-labeled styrylbenzene.; type: ADME, organism-based; conditions: in vivo
Mus musculus [23] = assay: Biodistribution was measured in mice spleen 30 minutes after intravenous injection of [125I]-labeled styrylbenzene.; type: ADME, organism-based; conditions: in vivo, 0.5 h
Procedure, shortened: (§2)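 ICR mice (2-3 months old, 20-30 g) under ether anesthesia; 0.15 mL saline containing 5-10 µCi ¹²⁵I tracer injected into tail vein. Sacrifice by cardiac excision at set times; organs removed, weighed, γ-counted. Expressed as % dose per organ versus diluted aliquots of injectate. Mean of three or four mice ± SD.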

Mus musculus [24] = assay: Biodistribution was measured in mice spleen 60 minutes after intravenous injection of [125I]-labeled styrylbenzene.; type: ADME, organism-based; conditions: in vivo, 1 h; procedure, shortened: as §2
Mus musculus [25] = assay: Biodistribution was measured in mice blood 2 minutes after intravenous injection of [125I]-labeled styrylbenzene.; type: ADME, organism-based; conditions: in vivo; procedure, shortened: as §1
Mus musculus [26] = assay: Biodistribution was measured in mice blood 24 hours after intravenous injection of [125I]-labeled styrylbenzene.; type: ADME, organism-based; conditions: in vivo; procedure, shortened: as §1
Mus musculus [27] = assay: Biodistribution was measured in mice blood 30 minutes after intravenous injection of [125I]-labeled styrylbenzene.; type: ADME, organism-based; conditions: in vivo, 0.5 h; procedure, shortened: as §1
Mus musculus [28] = assay: Biodistribution was measured in mice lung 2 minutes after intravenous injection of [125I]-labeled styrylbenzene.; type: ADME, organism-based; conditions: in vivo; procedure, shortened: as §1
Mus musculus [29] = assay: Biodistribution was measured in mice lung 24 hours after intravenous injection of [125I]-labeled styrylbenzene.; type: ADME, organism-based; conditions: in vivo, in the assay text read “thioflavin” for “styrylbenzene”; procedure, shortened: as §1
Mus musculus [30] = assay: Biodistribution was measured in mice lung 30 minutes after intravenous injection of [125I]-labeled styrylbenzene.; type: ADME, organism-based; conditions: in vivo, 0.5 h; procedure, shortened: as §1
Mus musculus [31] = assay: Biodistribution was measured in mice lung 6 hours after intravenous injection of [125I]-labeled styrylbenzene.; type: ADME, organism-based; conditions: in vivo, in the assay text read “thioflavin” for “styrylbenzene”; procedure, shortened: as §1
Mus musculus [32] = assay: Biodistribution was measured in mice lung 60 minutes after intravenous injection of [125I]-labeled styrylbenzene.; type: ADME, organism-based; conditions: in vivo, 1 h; procedure, shortened: as §1
Mus musculus [33] = assay: Biodistribution was measured in mice muscle 2 minutes after intravenous injection of [125I]-labeled styrylbenzene.; type: ADME, organism-based, Muscle tissue; conditions: in vivo, in the assay text read “thioflavin” for “styrylbenzene”; procedure, shortened: as §1
Mus musculus [34] = assay: Biodistribution was measured in mice brain 6 hours after intravenous injection of [125I]-labeled styrylbenzene; type: ADME, organism-based; conditions: in vivo; procedure, shortened: as §1
Mus musculus [35] = assay: Biodistribution was measured in mice brain 60 minutes after intravenous injection of [125I]-labeled styrylbenzene; type: ADME, organism-based; conditions: in vivo, 1 h; procedure, shortened: as §1
Mus musculus [36] = assay: Biodistribution was measured in mice heart 2 minutes after intravenous injection of [125I]-labeled styrylbenzene.; type: ADME, organism-based; conditions: in vivo; procedure, shortened: as §1
Mus musculus [37] = assay: Biodistribution was measured in mice heart 24 hours after intravenous injection of [125I]-labeled styrylbenzene.; type: ADME, organism-based; conditions: in vivo; procedure, shortened: as §1
Mus musculus [38] = assay: Biodistribution was measured in mice heart 30 minutes after intravenous injection of [125I]-labeled styrylbenzene.; type: ADME, organism-based; conditions: in vivo, 0.5 h; procedure, shortened: as §1
Mus musculus [39] = assay: Biodistribution was measured in mice blood 6 hours after intravenous injection of [125I]-labeled styrylbenzene.; type: ADME, organism-based; conditions: in vivo; procedure, shortened: as §1
Mus musculus [40] = assay: Biodistribution was measured in mice blood 60 minutes after intravenous injection of [125I]-labeled styrylbenzene.; type: ADME, organism-based; conditions: in vivo, 1 h; procedure, shortened: as §1
Mus musculus [41] = assay: Biodistribution was measured in mice brain 2 minutes after intravenous injection of [125I]-labeled styrylbenzene; type: ADME, organism-based; conditions: in vivo, in the assay text read “thioflavin” for “styrylbenzene”; procedure, shortened: as §1
Mus musculus [42] = assay: Biodistribution was measured in mice brain 24 hours after intravenous injection of [125I]-labeled styrylbenzene; type: ADME, organism-based; conditions: in vivo, in the assay text read “thioflavin” for “styrylbenzene”; procedure, shortened: as §1
Mus musculus [43] = assay: Biodistribution was measured in mice brain 30 minutes after intravenous injection of [125I]-labeled styrylbenzene; type: ADME, organism-based; conditions: in vivo, 0.5 h; procedure, shortened: as §1
[44] = molecular target: Amyloid-beta precursor protein (Homo sapiens, UniProt P05067); assay: Inhibition constant for aggregates of amyloid beta compared to [125I]IMSB
Chain of Amyloid-beta precursor protein (P05067 whole entry): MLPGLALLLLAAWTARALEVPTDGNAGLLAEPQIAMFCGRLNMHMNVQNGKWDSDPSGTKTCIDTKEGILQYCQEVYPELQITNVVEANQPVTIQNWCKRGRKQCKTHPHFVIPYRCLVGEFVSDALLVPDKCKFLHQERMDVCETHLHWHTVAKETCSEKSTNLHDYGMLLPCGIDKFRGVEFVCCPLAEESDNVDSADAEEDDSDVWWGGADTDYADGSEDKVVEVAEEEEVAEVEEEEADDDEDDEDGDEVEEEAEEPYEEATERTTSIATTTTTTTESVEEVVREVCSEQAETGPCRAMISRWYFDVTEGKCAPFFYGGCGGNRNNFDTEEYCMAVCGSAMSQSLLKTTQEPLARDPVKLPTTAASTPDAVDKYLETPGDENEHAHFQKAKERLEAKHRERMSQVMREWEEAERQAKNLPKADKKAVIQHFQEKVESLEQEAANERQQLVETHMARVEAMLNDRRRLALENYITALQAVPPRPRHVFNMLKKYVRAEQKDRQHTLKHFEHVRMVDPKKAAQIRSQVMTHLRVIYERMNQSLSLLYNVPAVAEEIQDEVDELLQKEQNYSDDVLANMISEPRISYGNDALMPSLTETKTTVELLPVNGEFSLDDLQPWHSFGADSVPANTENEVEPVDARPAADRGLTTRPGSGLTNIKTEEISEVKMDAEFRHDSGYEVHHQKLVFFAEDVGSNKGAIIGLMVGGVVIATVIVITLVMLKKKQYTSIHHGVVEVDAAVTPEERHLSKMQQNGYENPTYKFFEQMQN
Procedure, shortened: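 Aβ(1-40) or Aβ(1-42) aggregated at 0.5 or 0.25 mg/mL respectively in pH 7.4 buffer (10 mM sodium phosphate, 1 mM EDTA), 37 °C, 36-42 h with shaking. Competition against ¹²⁵I radioligand with fibrils 10-50 nM (final), 10% EtOH, 1 mL. Incubation 3 h room temperature. Bound ligand collected by GF/B filtration, γ-counted. Ki by nonlinear regression. Mean ± SEM, three experiments in duplicate.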

Mus musculus [45] = assay: Biodistribution was measured in mice liver 6 hours after intravenous injection of [125I]-labeled styrylbenzene.; type: ADME, organism-based; conditions: in vivo, in the assay text read “thioflavin” for “styrylbenzene”; procedure, shortened: as §1
Mus musculus [46] = assay: Biodistribution was measured in mice spleen 6 hours after intravenous injection of [125I]-labeled thioflavin.; conditions: in vivo

## CN(C)c1ccc(-c2nc3ccc(I)cc3s2)cc1
Mus musculus [1]
  Dose/organ: 0.05%
Mus musculus [2]
  Dose/organ: 0.17%
Mus musculus [3]
  Dose/organ: 5.42%
Mus musculus [4]
  Dose/organ: 0.06%
Mus musculus [5]
  Dose/organ: 2.24%
Mus musculus [6]
  Dose/organ: 0.54%
Mus musculus [7]
  Dose/organ: 2.23%
Mus musculus [8]
  Dose/organ: 31.62%
Mus musculus [9]
  Dose/organ: 0.3%
Mus musculus [10]
  Dose/organ: 10.93%
Mus musculus [11]
  Dose/organ: 9.21%
Mus musculus [12]
  Dose/organ: 0.33%
Mus musculus [13]
  Dose/organ: 12.89%
Mus musculus [14]
  Dose/organ: 2.93%
Mus musculus [15]
  Dose/organ: 12.81%
Mus musculus [16]
  Dose/organ: 3.2%
Mus musculus [17]
  Dose/organ: 0.2%
Mus musculus [18]
  Dose/organ: 7.4%
Mus musculus [19]
  Dose/organ: 3.8%
Mus musculus [20]
  Dose/organ: 12.8%
Mus musculus [21]
  Dose/organ: 0.59%
Mus musculus [22]
  Dose/organ: 0.01%
Mus musculus [23]
  Dose/organ: 0.2%
Mus musculus [24]
  Dose/organ: 0.17%
Mus musculus [25]
  Dose/organ: 15.74%
Mus musculus [26]
  Dose/organ: 0.29%
Mus musculus [27]
  Dose/organ: 3.26%
Mus musculus [28]
  Dose/organ: 5.91%
Mus musculus [29]
  Dose/organ: 0.03%
Mus musculus [30]
  Dose/organ: 0.72%
Mus musculus [31]
  Dose/organ: 0.21%
Mus musculus [32]
  Dose/organ: 0.78%
Mus musculus [33]
  Dose/organ: 17.81%
Mus musculus [34]
  Dose/organ: 0.65%
Mus musculus [35]
  Dose/organ: 1.57%
Mus musculus [36]
  Dose/organ: 1.79%
Mus musculus [37]
  Dose/organ: 0.01%
Mus musculus [38]
  Dose/organ: 0.2%
Mus musculus [39]
  Dose/organ: 1.44%
Mus musculus [40]
  Dose/organ: 3.79%
Mus musculus [41]
  Dose/organ: 0.6%
Mus musculus [42]
  Dose/organ: 0.04%
Mus musculus [43]
  Dose/organ: 0.9%
[44]
  Ki: > 5 µM
Mus musculus [45]
  Dose/organ: 1.52%
Mus musculus [46]
  Dose/organ: 0.04%
